Data published in ChEMBL document CHEMBL3297708, “Lead optimization of a novel series of imidazo[1,2-a]pyridine amides leading to a clinical candidate (Q203) as a multi- and extensively-drug-resistant anti-tuberculosis agent” (J Med Chem, 2014).
Converted amounts (≈) assume the structure as drawn.

Assays:
[1] = Half life in human liver microsomes; type: ADME
Method in brief: (§1)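 Metabolic stability measured by incubation in human or mouse liver microsomal preparations; half-life reported.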

[2] = Half life in mouse liver microsomes; type: ADME; method in brief: as §1
[3] = system: Mycobacterium tuberculosis; assay: Antimycobacterial activity against Mycobacterium tuberculosis H37Rv in macrophages; type: functional
Method in brief: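 M. tuberculosis H37Rv replicating inside macrophages; intracellular MIC80 determined, i.e. concentration inhibiting 80% of growth.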

[4] = system: Mycobacterium tuberculosis; assay: Antimycobacterial activity against Mycobacterium tuberculosis H37Rv in liquid broth culture medium; type: functional
Method in brief: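 M. tuberculosis H37Rv replicating in liquid broth culture medium; MIC80 determined, i.e. concentration inhibiting 80% of growth.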

[5] = Solubility of the compound in aqueous solution at pH 2.1; type: physicochemical
[6] = Solubility of the compound in phosphate buffer at pH 7.4; type: physicochemical
Cytochrome P450 2C9 = Cytochrome P450 2C9 (Homo sapiens, UniProt P11712); assay: Inhibition of recombinant CYP2C9 (unknown origin) by LC/MS/MS analysis; type: ADME
Cytochrome P450 2C9, sequence (P11712 whole entry): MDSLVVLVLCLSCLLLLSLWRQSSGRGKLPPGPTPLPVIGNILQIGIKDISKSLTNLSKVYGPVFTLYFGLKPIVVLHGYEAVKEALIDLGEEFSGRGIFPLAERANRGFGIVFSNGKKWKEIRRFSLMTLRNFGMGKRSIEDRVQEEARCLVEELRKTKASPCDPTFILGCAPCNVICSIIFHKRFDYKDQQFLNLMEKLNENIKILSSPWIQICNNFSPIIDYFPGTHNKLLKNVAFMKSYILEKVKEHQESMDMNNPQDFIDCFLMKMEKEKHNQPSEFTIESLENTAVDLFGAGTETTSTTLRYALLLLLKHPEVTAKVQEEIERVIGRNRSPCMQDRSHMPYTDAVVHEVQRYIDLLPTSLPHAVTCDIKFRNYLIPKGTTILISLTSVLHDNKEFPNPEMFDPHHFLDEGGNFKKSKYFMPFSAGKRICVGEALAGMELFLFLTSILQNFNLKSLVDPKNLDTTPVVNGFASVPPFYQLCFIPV
Method in brief: (§2)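 Recombinant CYP enzymes (5 pmol/mL) with substrate, in 100 mM potassium phosphate pH 7.4, 3.3 mM MgCl2, with or without 1 mM NADPH; incubated 10 min (CYP1A2, CYP2C9), 20 min (CYP2C19, CYP2D6), or 3 min (CYP3A4); stopped with cold stop solution containing tolbutamide internal standard; metabolite measured by LC-MS/MS.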

Cytochrome P450 3A4 = Cytochrome P450 3A4 (Homo sapiens, UniProt P08684); assay: Inhibition of recombinant CYP3A4 (unknown origin) by LC/MS/MS analysis; type: ADME; method in brief: as §2
Cytochrome P450 3A4, sequence (P08684 whole entry): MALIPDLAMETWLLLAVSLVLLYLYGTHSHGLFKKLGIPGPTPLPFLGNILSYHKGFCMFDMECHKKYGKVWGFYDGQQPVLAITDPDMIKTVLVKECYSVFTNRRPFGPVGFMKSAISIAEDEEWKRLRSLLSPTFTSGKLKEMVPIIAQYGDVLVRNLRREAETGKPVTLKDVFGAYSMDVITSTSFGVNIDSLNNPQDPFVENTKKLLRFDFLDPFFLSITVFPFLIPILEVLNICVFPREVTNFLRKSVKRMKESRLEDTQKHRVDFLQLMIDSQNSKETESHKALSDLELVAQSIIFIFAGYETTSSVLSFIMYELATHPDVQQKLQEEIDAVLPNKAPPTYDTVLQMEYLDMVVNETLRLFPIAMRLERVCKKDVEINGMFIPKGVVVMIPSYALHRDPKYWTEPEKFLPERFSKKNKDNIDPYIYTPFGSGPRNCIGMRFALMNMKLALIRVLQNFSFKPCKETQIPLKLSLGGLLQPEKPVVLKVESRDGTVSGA

Cytochrome P450 2C19 = Cytochrome P450 2C19 (Homo sapiens, UniProt P33261); assay: Inhibition of recombinant CYP2C19 (unknown origin) by LC/MS/MS analysis; type: ADME; method in brief: as §2
Cytochrome P450 2C19, sequence (P33261 whole entry): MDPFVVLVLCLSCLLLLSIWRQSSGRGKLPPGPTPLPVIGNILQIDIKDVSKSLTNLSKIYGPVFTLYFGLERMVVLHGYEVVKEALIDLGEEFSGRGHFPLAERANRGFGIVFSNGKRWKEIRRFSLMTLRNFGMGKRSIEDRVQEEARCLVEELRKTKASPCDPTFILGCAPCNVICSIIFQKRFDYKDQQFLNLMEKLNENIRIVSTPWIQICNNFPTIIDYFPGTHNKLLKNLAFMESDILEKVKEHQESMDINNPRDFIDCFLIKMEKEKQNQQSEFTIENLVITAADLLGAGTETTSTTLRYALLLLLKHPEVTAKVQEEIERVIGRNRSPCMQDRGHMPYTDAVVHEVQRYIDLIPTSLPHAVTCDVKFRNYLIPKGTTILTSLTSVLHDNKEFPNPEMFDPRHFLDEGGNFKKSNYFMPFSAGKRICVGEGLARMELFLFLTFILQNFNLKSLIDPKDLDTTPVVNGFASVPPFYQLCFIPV

Cytochrome P450 1A2 = target: T1, Cytochrome P450 1A2 (Homo sapiens, UniProt P05177); assay: Inhibition of recombinant CYP1A2 (unknown origin) by LC/MS/MS analysis; type: ADME; method in brief: as §2
T1 sequence (P05177 whole entry): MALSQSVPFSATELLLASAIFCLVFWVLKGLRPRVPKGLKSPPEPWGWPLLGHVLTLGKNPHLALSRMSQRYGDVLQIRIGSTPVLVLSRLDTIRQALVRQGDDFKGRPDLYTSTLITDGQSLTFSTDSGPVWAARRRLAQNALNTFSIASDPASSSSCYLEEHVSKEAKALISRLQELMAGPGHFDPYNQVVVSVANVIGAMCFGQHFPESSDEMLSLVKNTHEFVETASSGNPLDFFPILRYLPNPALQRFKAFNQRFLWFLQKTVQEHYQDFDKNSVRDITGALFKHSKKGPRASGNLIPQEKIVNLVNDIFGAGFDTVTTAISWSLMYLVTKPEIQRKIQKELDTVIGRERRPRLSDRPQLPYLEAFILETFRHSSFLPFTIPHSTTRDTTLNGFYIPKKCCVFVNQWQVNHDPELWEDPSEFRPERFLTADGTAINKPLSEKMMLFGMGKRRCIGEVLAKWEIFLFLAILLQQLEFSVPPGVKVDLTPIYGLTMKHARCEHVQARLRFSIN

Cytochrome P450 2D6 = Cytochrome P450 2D6 (Homo sapiens, UniProt P10635); assay: Inhibition of recombinant CYP2D6 (unknown origin) by LC/MS/MS analysis; type: ADME; method in brief: as §2
Cytochrome P450 2D6, sequence (P10635 whole entry): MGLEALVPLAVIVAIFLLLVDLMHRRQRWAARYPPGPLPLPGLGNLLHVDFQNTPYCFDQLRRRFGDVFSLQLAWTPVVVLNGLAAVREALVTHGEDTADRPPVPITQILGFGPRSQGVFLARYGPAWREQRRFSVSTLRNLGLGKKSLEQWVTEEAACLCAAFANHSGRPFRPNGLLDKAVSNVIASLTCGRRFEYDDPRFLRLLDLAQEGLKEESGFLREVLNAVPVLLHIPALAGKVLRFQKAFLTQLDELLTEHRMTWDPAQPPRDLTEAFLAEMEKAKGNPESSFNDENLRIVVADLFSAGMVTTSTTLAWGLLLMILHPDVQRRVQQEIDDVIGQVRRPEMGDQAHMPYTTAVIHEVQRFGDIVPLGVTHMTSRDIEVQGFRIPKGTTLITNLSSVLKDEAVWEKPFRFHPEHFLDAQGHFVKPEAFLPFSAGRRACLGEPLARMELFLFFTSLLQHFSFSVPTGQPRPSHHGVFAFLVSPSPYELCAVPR

SMILES | half-life [1] [min] | half-life [2] [min] | MIC80 [3] [µM] | MIC80 [4] [µM] | solubility [5] [µg/mL] | solubility [6] [µg/mL] | IC50 (Cytochrome P450 2C9) [nM] | IC50 (Cytochrome P450 3A4) [nM] | IC50 (Cytochrome P450 2C19) [nM] | IC50 (Cytochrome P450 1A2) [nM] | IC50 (Cytochrome P450 2D6) [nM]
CCc1nc2cc(Cl)ccn2c1C(=O)NCc1ccc(-c2ccc(C(=O)O)cc2)cc1 | > 120 | > 120 | 0.217 (≈ 0.0942 µg/mL) | 0.25 (≈ 0.108 µg/mL) | – | – | – | – | – | – | –
CCc1nc2cc(Cl)ccn2c1C(=O)NCc1ccc(N2CC3CCCCC3C2)cc1 (stereo unspecified) | 14.9 | 6.3 | 0.0094 (≈ 0.00411 µg/mL) | 0.025 (≈ 0.0109 µg/mL) | – | – | – | – | – | – | –
CCc1nc2ccc(Cl)cn2c1C(=O)Nc1ccc(-c2ccccc2)cc1 | – | – | > 10 | > 10 | – | – | – | – | – | – | –
CCc1nc2ccc(Cl)cn2c1C(=O)NCc1ccc(-c2ccc(C#N)cc2)cc1 | > 120 | > 60 | 0.00068 (≈ 0.000282 µg/mL) | < 0.0005 | 1.06 (≈ 2.55 µM) | 0.61 (≈ 1.47 µM) | – | – | – | – | –
CCc1nc2ccc(Cl)cn2c1CC(=O)NCc1ccc(-c2ccccc2)cc1 | – | – | > 10 | > 10 | – | – | – | – | – | – | –
CCc1nc2ccc(Cl)cn2c1C(=O)NCc1ccc(-c2ccccc2)cc1 | 22.8 | 19.3 | 0.00139 (≈ 0.000542 µg/mL) | 0.045 (≈ 0.0175 µg/mL) | – | – | – | – | – | – | –
CCc1nc2cc(Cl)ccn2c1C(=O)NCc1ccc(N2CCC(c3ccc(F)cc3)CC2)cc1 | 6.8 | 18.4 | 0.00066 (≈ 0.000324 µg/mL) | 0.54 (≈ 0.265 µg/mL) | – | – | 500 | 2070 | 600 | > 40000 | > 40000
CO[C@H]1/C=C/O[C@@]2(C)Oc3c(C)c(O)c4c(O)c(c(/C=N/N5CCN(C)CC5)c(O)c4c3C2=O)NC(=O)/C(C)=C\C=C\[C@H](C)[C@H](O)[C@@H](C)[C@@H](O)[C@@H](C)[C@H](OC(C)=O)[C@@H]1C [RIFAMPIN] | – | – | 0.18 (≈ 0.148 µg/mL) | 0.0266 (≈ 0.0219 µg/mL) | – | – | – | – | – | – | –
CCc1nc2cc(Cl)ccn2c1C(=O)NCc1ccc(N2CCCCCC2)cc1 | 2.9 | 1.9 | 0.01 (≈ 0.00411 µg/mL) | 0.035 (≈ 0.0144 µg/mL) | – | – | – | – | – | – | –
CCCc1nc2ccccn2c1C(=O)NCc1ccc(-c2ccccc2)cc1 | 22.4 | 8.7 | 0.05 (≈ 0.0185 µg/mL) | 1.18 (≈ 0.436 µg/mL) | – | – | – | – | – | – | –
CCc1nc2cc(Cl)ccn2c1C(=O)NCc1ccc(N2CCC(c3ccc(Cl)cc3)CC2)cc1 | 67.3 | 112 | 0.00046 (≈ 0.000233 µg/mL) | 0.001 (≈ 0.000507 µg/mL) | – | – | 190 | > 40000 | 380 | > 40000 | > 40000
CCc1nc2ccc(Cl)cn2c1CC(=O)Nc1ccc(-c2ccccc2)cc1 | – | – | > 10 | > 10 | – | – | – | – | – | – | –
CCc1nc2ccc(Cl)cn2c1C(=O)NCc1ccc(-c2ccc(C)cc2)cc1 | 30.5 | 40.6 | 0.00043 (≈ 0.000174 µg/mL) | 0.0007 (≈ 0.000283 µg/mL) | 1.42 (≈ 3.52 µM) | 1.56 (≈ 3.86 µM) | – | – | – | – | –
Cc1nc2ccc(Cl)cn2c1C(=O)NCc1ccc(-c2ccccc2)cc1 | > 120 | > 60 | 0.042 (≈ 0.0158 µg/mL) | 0.175 (≈ 0.0658 µg/mL) | – | – | – | – | – | – | –
CCc1nc2cc(Cl)ccn2c1C(=O)NCc1ccc(-c2ccc(C(C)(C)C)cc2)cc1 | 18.5 | 50.7 | 0.00046 (≈ 0.000205 µg/mL) | 0.012 (≈ 0.00535 µg/mL) | – | – | – | – | – | – | –
CCc1nc2cc(Cl)ccn2c1C(=O)NCc1ccc(-c2ccncc2)cc1 | 28.9 | – | 0.74 (≈ 0.289 µg/mL) | 2.22 (≈ 0.868 µg/mL) | – | – | – | – | – | – | –
CCc1nc2ccc(Cl)cn2c1C(=O)NCc1ccc(N2CCN(c3ccc(OC(F)(F)F)cc3)CC2)cc1 | > 120 | > 60 | 0.00023 (≈ 0.000128 µg/mL) | < 0.0005 | 12.1 (≈ 21.6 µM) | 1.1 (≈ 1.97 µM) | 570 | 11500 | > 40000 | > 40000 | > 40000
CCc1nc2cc(Cl)ccn2c1C(=O)NCc1ccc(N2CCC(Cl)CC2)cc1 | 11 | 5.2 | 0.002 (≈ 0.000863 µg/mL) | 0.019 (≈ 0.0082 µg/mL) | – | – | – | – | – | – | –
CCc1nc2ccc(Cl)cn2c1NC(=O)Cc1ccc(-c2ccccc2)cc1 | – | – | 0.69 (≈ 0.269 µg/mL) | 1.67 (≈ 0.651 µg/mL) | – | – | – | – | – | – | –
